A selection: hits, their analogues and other compounds. The true share with any hit is near 1.7%.
LMPTP inh: blocks human LMPTP phosphatase; AID 651560; P24666; inhibition, % at 20 µM; recombinant LMPTP-A, OMFP fluorogenic substrate, fluorescence intensity; 360,000 tested, 0.22% active;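 active = compounds that cut the enzyme signal by at least half of the control window in the single-dose screen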
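Buffer or medium: Bis-Tris pH 6.0, DTT, detergent; Assay system: LMPTP-A enzyme; Quantity: 0.625 nM enzyme; Detection: endpoint fluorescence intensity; Times: 50 min dark incubation at room temperature; Controls: substrate-only low control, DMSO enzyme-plus-substrate high control; Doses: single 20 µM dose; Read-out: percent inhibition versus substrate-only and uninhibited controls; Reagent: 400 µM OMFP.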
SUMO1 PPI mod: alters human SUMO1 binding to SIM partners; P63165; 360,000 tested, 0.33% active; SUMO1 binding to a labelled peptide, TR-FRET, 1 h; inhibition, % at 20 µM; AID 602429; in the data active = inhibition above about 37%
Target sequence (P63165 whole entry, looked up): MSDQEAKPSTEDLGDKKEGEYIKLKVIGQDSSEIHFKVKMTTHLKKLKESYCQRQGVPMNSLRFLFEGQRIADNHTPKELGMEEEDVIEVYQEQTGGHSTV
DNMT1 block: inhibitors of human DNMT1 | P26358 | 360,000 tested, 0.83% active | AID 588458 | DNMT1 molecular beacon, Hinp1I cleavage, fluorescence | inhibition (reported as % activation of signal), % at 10 µM; in the data active = inhibition above about 50%
STEP block: blocks human striatal-enriched tyrosine phosphatase; P54829; recombinant STEP, OMFP fluorogenic substrate, fluorescence; inhibition, % at 20 µM; 360,000 tested, 0.25% active; AID 588621;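 active = inhibition at 20 µM, scaled per plate between control wells, above about 37%, limit read from the data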
Target sequence (P54829 whole entry, looked up): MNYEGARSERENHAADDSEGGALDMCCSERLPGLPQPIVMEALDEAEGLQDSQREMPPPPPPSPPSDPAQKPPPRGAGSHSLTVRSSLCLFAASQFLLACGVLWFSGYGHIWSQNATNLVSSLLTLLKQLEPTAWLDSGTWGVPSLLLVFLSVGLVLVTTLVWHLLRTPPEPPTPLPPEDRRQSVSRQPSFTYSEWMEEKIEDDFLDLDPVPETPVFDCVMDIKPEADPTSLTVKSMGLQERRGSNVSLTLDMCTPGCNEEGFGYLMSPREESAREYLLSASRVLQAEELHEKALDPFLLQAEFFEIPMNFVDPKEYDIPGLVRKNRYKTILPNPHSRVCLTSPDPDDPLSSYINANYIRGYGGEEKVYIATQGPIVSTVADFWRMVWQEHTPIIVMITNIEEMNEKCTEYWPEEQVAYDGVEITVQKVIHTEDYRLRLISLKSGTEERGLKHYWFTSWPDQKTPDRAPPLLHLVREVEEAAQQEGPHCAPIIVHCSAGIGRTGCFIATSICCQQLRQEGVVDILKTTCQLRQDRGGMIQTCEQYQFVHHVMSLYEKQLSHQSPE
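System: STEP phosphatase, cell-free reaction; Buffer or medium: Bis-Tris pH 6.0 buffer with DTT, detergent; Incubation: 20 min at room temperature, dark; Measured by: fluorescence, 480/540 nm.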
Scp-1 inhibitor: blocks human Scp-1 phosphatase activity. AID 493091. Recombinant Scp1, phosphopeptide, malachite green phosphate absorbance. Q9GZU7. inhibition, % at 20 µM. 340,000 tested, 0.88% active;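 active = inhibition above about 50% at 20 µM, limit read from the data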
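Assay system: SCP-1 catalytic fragment, aa 76-261 | Buffer or medium: Tris acetate buffer pH 5.5 with MgCl2 and Tween-20 | Compound: One concentration, 20 µM, with 1.0% DMSO | Also added: Phospho 17-mer peptide substrate | Signal: Absorbance at 630 nm | Incubation: 45 min enzyme reaction at room temperature | Measure: % inhibition of SCP-1 phosphate liberation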
Beacon interf DR: counter-screen for DNMT1 inhibitors: spectral interference, dose response | shares compounds with DNMT1 block | molecular beacon fluorescence | IC50, µM | 200 tested, under 10 active; call rule not given here
DNMT1 inh conf: confirmation of human DNMT1 inhibitors. shares compounds with DNMT1 block. DNMT1 molecular beacon HinP1I cleavage, fluorescence. inhibition, % at 10 µM. 2,300 tested, 8% active. AID 602385;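 active = average inhibition of at least 30% in the single-concentration confirmation test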
Beacon interf: counter-screen for DNMT1 inhibitors: spectral interference; activation (fluorescence interference), % at 10 µM; AID 602387; shares compounds with DNMT1 block; 2,300 tested, 1% active; DNMT1 molecular beacon spectral interference counterscreen, fluorescence 485/520;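 active = activation of at least 30% at 10 µM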;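 also: DNMT1 catalytic domain with a HinP1I cleavage step and a FAM/dabcyl DNA beacon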
Hits are given with their value; 0 = inactive; - = no result given.

SMILES | LMPTP inh | SUMO1 PPI mod | DNMT1 block | STEP block | Scp-1 inhibitor | DNMT1 inh conf | Beacon interf | others
Cc1ccc(/C=N/NC(=O)c2cc3c(ccc4ccccc43)o2)cc1[N+](=O)[O-] | 0 | 0 | 80.3 | 0 | 0 | 0 | 0
CCOc1cccc(=O)c2c(C)n(Cc3ccco3)c(C)c12 | 0 | 0 | 80.7 | 0 | 0 | 0 | 0
N#Cc1c(-c2cccc(Br)c2)cc(-c2ccco2)[nH]c1=O | 0 | 0 | 87 | 0 | 0 | 0 | 0
CCOc1ccc(NC(=O)CCS(=O)(=O)c2ccc(Br)cc2)cc1 | 0 | 48.0 | 83.5 | 0 | 0 | 0 | 0
CCN1CCN(CCC(=O)Nc2ccc(Br)cc2)CC1 | 0 | 0 | 0 | 0 | 0 | - | -
COc1cc2cc(Oc3ccc4ccc(=O)oc4c3)c(=O)oc2cc1O[C@@H]1O[C@H](CO)[C@@H](O)[C@H](O)[C@H]1O | 0 | 0 | 104.7 | 0 | 0 | 60.9 | 0 | Beacon interf DR=0
Cc1cc(C(=O)N/N=C/c2cc(Br)c(Br)o2)n[nH]1 | 0 | 0 | 64 | 0 | 0 | 0 | 0
CC1CCN(S(=O)(=O)c2ccc(NC(=O)Cn3nnc(-c4ccccc4)n3)cc2)CC1 | 0 | 0 | 56.2 | 0 | 0 | 0 | 0
COc1ccc(C(=O)N(c2c(C)cccc2C)C(COC(C)=O)COC(C)=O)cc1 | 0 | 0 | - | - | - | - | -
Cc1ccccc1C1NC(=O)c2ccccc2O1 (stereo unspecified) | 0 | 0 | 75 | 0 | 0 | 0 | 0
Cc1cccc(C(=O)OCC(=O)c2ccc3c(c2)NC(=O)CO3)c1 | 0 | 0 | 0 | 0 | 0 | - | -
CC1=NN(c2ccccc2)C(=O)/C1=C/C=C/c1ccccc1 | 0 | 0 | 0 | 0 | 0 | - | -
O=C(CCCN1C(=O)/C(=C\c2ccco2)SC1=S)Nc1ccc(O)cc1C(=O)O | 0 | 63.5 | 98.6 | 43.0 | 68.8 | 0 | 0
COc1ccc(-c2nc3c(C(=O)NCCN(C)C)cccc3c3ccccc23)cc1 | 0 | 0 | 58.7 | 0 | 0 | 0 | 0
N#C/C(=C/c1ccc(-c2ccc([N+](=O)[O-])cc2)o1)C(=O)Nc1nc(-c2cccs2)cs1 | 0 | 0 | 87.3 | 0 | 0 | 0 | 0
CCCCCCNC(=O)O[C@H]1C[C@@H]2C(=O)N(c3ccccc3)C(=O)[C@@H]2[C@@H]2CN(S(=O)(=O)c3ccc(C)cc3)C[C@]12O | 0 | 0 | 75.6 | 0 | - | 0 | 0
Nc1ccc(Nc2ccccc2)c(S(=O)(=O)O)c1 | 70 | 58 | 97 | 97 | 83 | 0 | 0
Cc1ccc(-c2csc3ncn(CC#N)c(=O)c23)cc1 | 0 | 0 | 0 | 0 | 0 | 0 | 0
CC(=O)c1ccc(-n2nnnc2SCC(=O)NC2CCCCC2)cc1 | 0 | 0 | 67.9 | 0 | 0 | 0 | 0
COc1ccc(C2C(C(=O)c3ccccc3)=C(C)Nc3nc4ccccc4n32)cc1OC (stereo unspecified) | 0 | 0 | 58.9 | 0 | 0 | 0 | 0
CC(=O)Nc1ccc(CNc2nc3cc(-c4cccc(C(F)(F)F)c4)sc3c(=O)n2C)cc1 | 0 | 0 | 61 | 0 | - | 0 | 0
CCOc1ccc(NC(=S)Nc2ccc3nsnc3c2)cc1 | 0 | 50 | 85 | 0 | 0 | 0 | 0
CCOc1cc(-c2c(C#N)c(N)nc3c2CCc2ccccc2-3)ccc1O | 0 | 0 | 0 | 0 | 0 | - | -
COc1ccc(N(C(=O)Cn2nnc(-c3ccccc3F)n2)C(C(=O)NCC2CCCO2)c2ccc(Cl)cc2)cc1 (stereo unspecified) | 0 | 0 | 53 | 0 | 0 | 0 | 0
Cc1cc2c(cc1C)NC(c1cccnc1)C1=C(CC(C)(C)CC1=O)N2 (stereo unspecified) | 0 | 0 | 0 | 0 | 0 | - | -
SMILES | LMPTP inh | SUMO1 PPI mod | DNMT1 block | STEP block | Scp-1 inhibitor | DNMT1 inh conf | Beacon interf | others
Cc1ccc(C)c(N(C(=O)Cn2nnc(-c3cccs3)n2)C(C(=O)NC2CCCC2)c2ccncc2)c1 (stereo unspecified) | 0 | 0 | 0 | 0 | 0 | - | -
O=C(CNc1ccccc1F)Nc1cccc(S(=O)(=O)N2CCCCC2)c1 | 0 | 0 | 0 | 0 | 0 | - | -
Cn1c(=O)c(NC2CCCCC2)c2c3c(cccc31)C(=O)c1ccccc1-2 | 0 | 0 | 0 | 0 | 0 | - | -
COC(=O)c1ccc(NC(=O)CCN2CCOCC2)cc1 | 0 | 0 | 91.8 | 0 | 0 | 0 | 0
Cc1cc(C)c(NC(=O)Cn2nnc(C(=O)NCCc3ccccc3)c2N)c(C)c1 | 0 | 0 | 0 | 0 | 0 | - | -
C=CCC[C@@H](Cc1ccc(F)cc1)C(=O)O[C@H](CNC(=O)[C@@H](CC=C)CC(=O)N[C@H](CO)Cc1ccccc1)c1ccccc1 | 0 | 0 | 83.0 | 0 | 0 | 0 | 0
COc1ccc(Cl)cc1-c1cc(C(=O)NCc2ccccc2)[nH]n1 | 0 | 0 | 0 | 0 | - | - | -
O=C(C[C@H]1CC[C@H](NC(=O)C2CCOCC2)[C@@H](CO)O1)NCc1ccncc1 | 0 | 0 | - | - | - | - | -
O=C1COc2ccc(C(=O)COC(=O)/C=C/c3ccc(Br)o3)cc2N1 | 71.1 | 81.0 | 100.3 | 0 | 81.2 | 0 | 0 | Beacon interf DR=0
O=C(CSCc1ccc(Cl)cc1)Nc1ccc(-c2nnc(-c3ccccc3)o2)cc1 | 0 | 0 | 72.2 | 0 | 0 | 0 | 0
COC(=O)CN1C(=O)S/C(=C/c2ccc(N3CCCCC3)o2)C1=O | 0 | 0 | 67 | 0 | 0 | 70 | 52
O=C(NC1CCC(CC2CCC(NC(=O)C(Cl)Cl)CC2)CC1)C(Cl)Cl (stereo unspecified) | 0 | 0 | 63 | 0 | 0 | 0 | 0
Cc1ccc(-c2csc3ncn(CC#N)c(=O)c23)cc1C | 0 | 0 | 0 | 0 | 0 | - | -
CCOC(=O)c1cn2nc(SCc3ccccc3)nc2nc1C | 0 | 0 | 0 | 0 | 0 | - | -
Cc1ccc(Cc2cnc(NC(=O)/C(C#N)=C/c3ccc(-c4ccc([N+](=O)[O-])cc4)o3)s2)cc1 | 0 | 0 | 51.7 | 0 | 0 | 0 | 0
COc1ccc(-n2nc(C(=O)Nc3ccc(OC)c(OC)c3)c3c4ccccc4n(C)c3c2=O)cc1 | 0 | 0 | 60.0 | 0 | 0 | 0 | 0
CC1=NN(c2cccc(C(=O)O)c2)C(=O)/C1=C\C=C\c1ccco1 | 0 | 0 | 105.9 | 41.1 | 80.0 | 106.7 | 0 | Beacon interf DR=0
COc1ccc(C(=O)N/N=C/c2ccc(OC)c(COc3ccccc3)c2)cc1 | 0 | 0 | 0 | 0 | 0 | - | -
C=CCC[C@H](Cc1ccc(F)cc1)C(=O)OC[C@@H](C)NC(=O)[C@@H](CC=C)CC(=O)N[C@H](CO)Cc1ccccc1 | 0 | 0 | 0 | 0 | 0 | - | -
COC(=O)NC1CCC(CC2CCC(NC(=O)OC)CC2)CC1 (stereo unspecified) | 0 | 0 | 0 | 0 | 0 | - | -
O=c1nc2c(O)cccn2c2c1c(=O)[nH]c1ccccc12 | 65 | 0 | 105 | 57 | 55 | 0 | 0
C[C@H]1CN([C@@H](C)CO)C(=O)CCCn2nncc2CO[C@H]1CN(C)S(=O)(=O)c1ccc(F)cc1 | 0 | 0 | 0 | 0 | - | - | -
COc1ccc2cc(OCC(=O)NNC(=O)Nc3ccc(C(C)=O)cc3)ccc2c1 | 0 | 0 | 71.9 | 0 | 0 | 0 | 0

Bioassay records from PubChem BioAssay.
